According to article PMC3090455 (Analytical biochemistry, 2011):
Each block holds one molecule with its values, some of them ahead of it.

Key:
rat mEH [1] = biological target: T1, rat mEH (Rattus norvegicus, UniProt P07687); experiment: Inhibition potency assay with fluorescent substrate 11, rat mEH; format: biochemical
T1 sequence (P07687 1-455): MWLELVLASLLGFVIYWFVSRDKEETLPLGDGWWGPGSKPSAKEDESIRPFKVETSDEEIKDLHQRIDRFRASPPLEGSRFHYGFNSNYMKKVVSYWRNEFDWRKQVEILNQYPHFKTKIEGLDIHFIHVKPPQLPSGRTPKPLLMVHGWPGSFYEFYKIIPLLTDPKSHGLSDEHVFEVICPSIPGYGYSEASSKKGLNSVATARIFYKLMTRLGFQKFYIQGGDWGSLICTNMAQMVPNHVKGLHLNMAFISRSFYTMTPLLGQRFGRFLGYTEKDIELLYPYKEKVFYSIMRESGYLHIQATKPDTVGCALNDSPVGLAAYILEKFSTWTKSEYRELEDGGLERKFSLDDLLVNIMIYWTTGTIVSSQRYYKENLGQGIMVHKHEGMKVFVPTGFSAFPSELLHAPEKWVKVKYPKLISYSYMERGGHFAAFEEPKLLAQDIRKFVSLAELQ
Summary of the method: (§1)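 Kinetic fluorescent format: baculovirus-expressed, partially purified enzyme in 100 mM Tris/HCl pH 8.5 with 0.1 mg/mL BSA (final human 1.6, rat 0.5 μg/mL), preincubated 5 min at 30°C with inhibitor (0–200 μM final, from DMSO). Substrate at 25 μM final (rat also tested at 2.5 μM). Naphthaldehyde followed 10 min at 30°C. IC50 regressed from ≥6 points in the linear region; three runs, each in triplicate.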

rat mEH [2] = biological target: T1, rat mEH; experiment: Inhibition potency assay with [3H]-cSO radiochemical substrate, rat mEH; format: biochemical
Summary of the method: (§2)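 Radiochemical format with [3H]-cis-stilbene oxide at 50 μM final. Partially purified recombinant enzyme: rat 1.0, human 3.2 μg/mL. Reaction in 100 mM Tris/HCl pH 9.0 with 0.1 mg/mL BSA, 5 min at 30°C, quenched with isooctane to extract remaining epoxide. Radioactive diol in the aqueous phase counted by liquid scintillation; run in triplicate.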

human mEH [3] = biological target: T2, human mEH (Homo sapiens, UniProt P07099); experiment: Inhibition potency assay with [3H]-cSO radiochemical substrate, human mEH; format: biochemical
T2 sequence (P07099 1-455): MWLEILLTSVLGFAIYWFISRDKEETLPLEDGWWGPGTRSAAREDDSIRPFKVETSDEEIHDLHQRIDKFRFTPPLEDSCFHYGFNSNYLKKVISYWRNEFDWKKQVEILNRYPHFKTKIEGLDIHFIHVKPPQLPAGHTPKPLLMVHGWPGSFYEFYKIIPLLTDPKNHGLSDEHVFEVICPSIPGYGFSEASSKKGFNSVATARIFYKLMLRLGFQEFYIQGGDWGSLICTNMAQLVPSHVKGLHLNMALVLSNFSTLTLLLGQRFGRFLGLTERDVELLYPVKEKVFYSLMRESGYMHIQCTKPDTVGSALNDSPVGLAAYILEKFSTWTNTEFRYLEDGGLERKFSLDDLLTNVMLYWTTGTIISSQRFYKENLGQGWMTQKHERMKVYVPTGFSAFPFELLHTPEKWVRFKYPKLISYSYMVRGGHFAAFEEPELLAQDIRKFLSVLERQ
Summary of the method: as §2

rat mEH [4] = biological target: T1, rat mEH; experiment: High throughput screening end-point assay with 11, rat mEH; format: biochemical; conditions: [I] 10 μM, [11] 25 μM, 30 min end-point, room temperature
Summary of the method: (§3)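 End-point screen of a pesticide library at 10 μM final. Recombinant partially purified enzyme (human 1.6, rat 0.5 μg/mL final) in 100 mM Tris/HCl pH 8.5 with 0.1 mg/mL BSA, preincubated with compounds 5 min at 30°C. Substrate added to 25 μM, then 30 min at room temperature in the dark before fluorescence reading (ex 330/em 465 nm). Buffer-only background and full-activity control wells; duplicate averages.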

human mEH [5] = biological target: T2, human mEH; experiment: High throughput screening end-point assay with 11, human mEH; format: biochemical; conditions: [I] 10 μM, [11] 25 μM, 30 min end-point, room temperature
Summary of the method: as §3

mEH [6] = experiment: Retest of screening hits in inhibition potency assay with 11; format: biochemical; conditions: 10 μM
Summary of the method: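 Hits from the library screen retested at 10 μM in the kinetic fluorescent format: 5 min preincubation with partially purified enzyme in Tris/HCl pH 8.5 with BSA at 30°C. Then 25 μM substrate, with 6-methoxy-2-naphthaldehyde monitored for 10 min.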

mEH [7] = experiment: Retest of screening hits with cSO as substrate; format: biochemical; conditions: suggests false positive in fluorescent assay
human mEH [8] = biological target: T2, human mEH; experiment: Inhibition potency assay with fluorescent substrate 11, human mEH; format: biochemical
Summary of the method: as §1

Background = format: physicochemical; conditions: [S] 50 μM, Tris/HCl 100 mM pH 9.0, 0.1 mg/mL BSA, 37°C, 4-nitrophenol absorbance
Summary of the method: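 Enzyme-free control wells held Tris/HCl (100 mM, pH 9.0, 0.1 mg/mL BSA), preincubated 5 min at 37°C. Substrate was added from a 5 mM DMSO stock working solution to 50 μM final, and product was read kinetically for 5 min. Read-out was 4-nitrophenol absorbance at […] fluorescence (ex 355/em 450 or ex 330/em 465 nm). Signals were converted to molar amounts via 0.005–0.5 μM standard curves; 8 replicates.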

rat mEH [9] = biological target: T1, rat mEH; experiment: Specific activity of rat mEH for absorbent/fluorescent substrates; format: biochemical; conditions: [S] 50 μM, pH 9.0, 37°C, 4-nitrophenyl substrates
Summary of the method: (§4)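 Partially purified recombinant enzyme (0.5–80 μg/mL final) in 100 mM Tris/HCl pH 9.0 with 0.1 mg/mL BSA, preincubated 5 min at 37°C. Substrate added at 50 μM final from 5 mM DMSO stock; buffer-only wells gave background. Read kinetically for 5 min: 4-nitrophenol at 450 nm, or fluorescence (coumarin ex 355/em 450; naphthaldehyde ex 330/em 465). Signals converted via standard curves (0.005–0.5 μM); 8 replicates.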

human mEH [10] = biological target: T2, human mEH; experiment: Specific activity of human mEH for absorbent/fluorescent substrates; format: biochemical; conditions: [S] 50 μM, pH 9.0, 37°C, 4-nitrophenyl substrates
Summary of the method: as §4

[11] = substrate: COc1ccc2cc(C(C#N)OC(=O)OCC3CO3)ccc2c1; experiment: Kinetic constants determination, human mEH; format: biochemical; conditions: other: Tris/HCl pH 9.0 100 mM, 0.1 mg/mL BSA, 37°C
[12] = substrate: COc1ccc2cc(C(C#N)OC(=O)OCC3CO3)ccc2c1; experiment: Kinetic constants determination, rat mEH; format: biochemical; conditions: other: Tris/HCl pH 9.0 100 mM, 0.1 mg/mL BSA, 37°C
[13] = IC50, Rat mEH, 11 as substrate, [11] 25 μM, enzyme 0.5 μg/mL, pH 8.5, 30°C

IC50 (rat mEH [1]; [13]): 4200 ± 700 nM | IC50 (rat mEH [1]; IC50, rat mEH, 11 as substrate near its KM, [11] = 2.5 μM): 500 nM | IC50 (rat mEH [2]): 400 ± 100 nM | IC50 (human mEH [3]): 500 ± 100 nM
Molecule: CCCCCCCCCSC(C)C(N)=O (stereo not drawn) [A, 2-nonylsulfanyl-propionamide]

Molecule: CC(C)[C@H](C(=O)O[C@H](C#N)c1cccc(Oc2ccccc2)c1)c1ccc(Cl)cc1 [Asana]
inhibition of rat mEH in library screen (rat mEH [4]): significant inhibition | inhibition of human mEH in library screen (human mEH [5]): significant inhibition | mEH inhibition on retest with 11 in the inhibition potency assay (mEH [6]): confirmed mEH inhibition | mEH inhibition with cSO as substrate (mEH [7]): no inhibition was observed

Molecule: CCCCCCCC/C=C/CCCCCCCC(N)=O [B, elaidamide]
IC50 (rat mEH [1]; read-out: IC50, Rat mEH, 11 as substrate, [11] 25 μM, enzyme 0.5 μg/mL, pH 8.5, 30°C): 63000 ± 5000 nM | IC50 (human mEH [8]; read-out: IC50, Human mEH, 11 as substrate, [11] 25 μM, enzyme 1.6 μg/mL, pH 8.5, 30°C): 140000 ± 13000 nM | IC50 (rat mEH [2]; read-out: IC50, Rat mEH, cSO as substrate, [cSO] 50 μM, enzyme 1.0 μg/mL): 500 ± 100 nM | IC50 (human mEH [3]; read-out: IC50, Human mEH, cSO as substrate, [cSO] 50 μM, enzyme 3.2 μg/mL): 1000 ± 100 nM

Molecule: Brc1ccc(Oc2ccc(Br)cc2Br)c(Br)c1 [BDE47]
inhibition of rat mEH in library screen (rat mEH [4]): significant inhibition | inhibition of human mEH in library screen (human mEH [5]): significant inhibition | mEH inhibition on retest with 11 in the inhibition potency assay (mEH [6]): confirmed mEH inhibition | mEH inhibition with cSO as substrate (mEH [7]): no inhibition was observed

IC50 (rat mEH [1]; [13]): 123000 ± 13000 nM | IC50 (human mEH [8]): > 200000 nM | IC50 (rat mEH [2]): 1100 ± 100 nM | IC50 (human mEH [3]): 2600 ± 300 nM
Molecule: CCCCCCC(O)CCCCCCCCCCC(N)=O (stereo not drawn) [C, 12-hydroxy-octadecanamide]

background hydrolysis (Background): 0.31 ± 0.02 nmol/min | Rat mEH S/B (signal to background ratio) (rat mEH [9]): 5 | Rat mEH S/N (signal to noise ratio) (rat mEH [9]): 32 | Rat mEH Spec. act. (rat mEH [9]): 29 ± 2 nmol/min/mg | Rat mEH Z' (screening window coefficient) (rat mEH [9]): 0.67 | Human mEH S/B (signal to background ratio) (human mEH [10]): 3 | Human mEH S/N (signal to noise ratio) (human mEH [10]): 53 | Human mEH Spec. act. (human mEH [10]): 51 ± 2 nmol/min/mg | Human mEH Z' (screening window coefficient) (human mEH [10]): 0.82
Molecule: O=C(OCC1CO1)Oc1ccc([N+](=O)[O-])cc1 (stereo not drawn) [compound 6, 4-Nitrophenyl (oxiran-2-yl)methyl carbonate]

Molecule: Oc1cc(Cl)ccc1Oc1ccc(Cl)cc1Cl [triclosan]
inhibition of rat mEH in library screen (rat mEH [4]): significant inhibition | inhibition of human mEH in library screen (human mEH [5]): significant inhibition | mEH inhibition on retest with 11 in the inhibition potency assay (mEH [6]): confirmed mEH inhibition | mEH inhibition with cSO as substrate (mEH [7]): no inhibition was observed

B1: human mEH (Homo sapiens) (protein)
chain: T2 sequence (P07099 1-455)
Km [11]: 3.8 ± 0.6 µM | Vmax [11]: 0.042 µmol/min/mg | Vmax/Km [11]: 11000 µL/min/mg

B2: rat mEH (Rattus norvegicus) (protein)
chain: T1 sequence (P07687 1-455)
Km [12]: 2.3 ± 0.4 µM | Vmax [12]: 0.089 µmol/min/mg | Vmax/Km [12]: 40000 µL/min/mg
